Assay outcomes as filed in PubChem.
FXN GAA850 act – frataxin GAA850 promoter activation; 0.56% of 360,000 active; AID 540364; activation, % at 6 µM; HEK293 lucGAA850 FXN promoter luciferase reporter, 24 h; percent of 10 µM SAHA response;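 active means activation above the average of all compounds screened plus 3 SD, cutoff fixed separately per campaign, cut at about 7.5% in these data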
procasp7 counter – counter-screen: procaspase-7 (human) activation | P55210 | recombinant procaspase-7, Ac-DEVD-pNA absorbance 405 nm; D23A/D198A/D206A triple mutant, cannot self-cleave; scale: DMSO 0, 5 µM enzyme 100 | activation, % at 8.5 µM | 0.093% of 330,000 active | AID 463210;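 active means percent activation above the screen-wide mean plus 3 SD, cut at about 25% in these data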
Target sequence (P55210 whole entry D23A/D198A/D206A): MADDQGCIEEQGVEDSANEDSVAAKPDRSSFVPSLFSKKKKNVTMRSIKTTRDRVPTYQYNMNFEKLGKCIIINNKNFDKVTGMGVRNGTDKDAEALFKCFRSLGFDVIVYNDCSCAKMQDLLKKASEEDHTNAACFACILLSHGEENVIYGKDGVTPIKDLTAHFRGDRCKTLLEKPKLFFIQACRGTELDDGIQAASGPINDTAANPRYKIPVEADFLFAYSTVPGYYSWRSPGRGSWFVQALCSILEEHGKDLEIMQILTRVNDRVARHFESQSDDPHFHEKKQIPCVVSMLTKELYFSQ
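buffer or medium = Zinc-free HEPES/NaCl buffer, pH 7.4 | material = Procaspase-7 triple mutant (PC-7 D3A) | input = 2 µM procaspase-7 mutant as dispensed | signal = Epi-absorbance of released pNA at 405 nm, two timepoints | timing = 1 h preincubation, 2 h reaction | replicates = singlicate compound testing | evaluation = % activation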
proCasp3 act – activates human procaspase-3. activation, % at 8.5 µM. P42574. recombinant procaspase-3 D3A, Ac-DEVD-pNA absorbance 405 nm. 0.11% of 330,000 active;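 active means activation above the mean of all tested compounds plus 3 SD, cut at about 21% in these data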
Target sequence (P42574 whole entry D9A/D28A/D175A): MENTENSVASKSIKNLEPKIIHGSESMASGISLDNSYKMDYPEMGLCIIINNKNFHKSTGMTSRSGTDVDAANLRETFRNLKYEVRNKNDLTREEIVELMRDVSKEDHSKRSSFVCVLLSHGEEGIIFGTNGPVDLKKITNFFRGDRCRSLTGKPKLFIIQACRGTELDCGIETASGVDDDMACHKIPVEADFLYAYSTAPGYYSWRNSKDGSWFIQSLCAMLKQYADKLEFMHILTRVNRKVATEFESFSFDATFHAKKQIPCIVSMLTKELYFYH
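Technique: 405 nm absorbance of p-nitroaniline, reads at 0 and 120 min; Test system: Procaspase-3 D3A mutant; Incubation: 1 h enzyme-compound preincubation, then 2 h substrate reaction, 25 °C; Repeats: singlicate, each compound tested once; Benchmarks: low control DMSO wells, high control DMSO plus 5 µM PC-3 D3A.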
GAA30 FXN cntr – GAA30 FXN promoter activation counter-screen; shares compounds with FXN GAA850 act; HEK293 lucGAA30 FXN promoter luciferase, 24 h; DMSO = 0%, 5 µM ipriflavone = 100%; activation, % at 6 µM; 66% of 1,900 active; AID 588350;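 active means mean activation above the mean of solvent-only control wells plus 3 SD, cut at about 22% in these data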;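 further: counterscreen of GAA850 promoter hits where activity marks nonselective or luminescence artifacts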
FXN GAA850 conf – confirmation of GAA850 frataxin (FXN) promoter activators; shares compounds with FXN GAA850 act; HEK293 lucGAA850 FXN promoter luciferase reporter, 24 h; 100% = activation by SAHA; activation, % at 6 µM; 86% of 1,900 active; AID 588351;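 active means mean activation above a set limit taken from the primary screen, cut at about 8% in these data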
Of the large screens only hits and unclear results are named; the others gave an inactive call (follow-up assays come after a bar, where shown). This is a sample that favours compounds with a hit; in the whole collection about 0.7% have one here.

Cc1ccc(NC(=O)C(C)N2C(=O)c3ccccc3C2=O)cc1C (stereo unspecified)	none
NC(=O)COC(=O)c1ccc2c(c1)S(=O)(=O)c1ccccc1C2=O	none
O=C1[C@H](Cc2ccccc2)NCC=CC[C@@H](c2ccc(Cl)cc2)N1Cc1ccccc1	none (no result: procasp7 counter, proCasp3 act)
CN(C1CCCCC1)C(CNS(=O)(=O)c1ccccc1)c1ccccc1 (stereo unspecified)	none
O=C1c2cccc(NCCCNCCO)c2C(=O)c2cccc(NCCCNCCO)c21	none (no result: procasp7 counter, proCasp3 act)
COc1ccc(S(=O)(=O)N2CCCCC2)cc1NC(=O)Cc1sc(C)nc1-c1ccc(F)cc1	FXN GAA850 act 13 | GAA30 FXN cntr 22 | FXN GAA850 conf 11
CCCC(=O)N/C(N)=N/c1nc2ccccc2o1	none
CCOC(=O)C1=C(O)/C(=C/c2ccc(OCC(=O)O)c(OCC)c2)SC1=Nc1ccc(OC)cc1	none
O=C(CSc1nnc(CNC(=O)c2cccs2)o1)Nc1ccc(Cl)cc1	none
COC(=O)c1c(-c2ccccc2)nn(-c2ccccc2)c1C(=O)OC	none
CC1CC(C)CN(C(=O)c2ccc(-c3ccc([N+](=O)[O-])cc3)o2)C1 (stereo unspecified)	none
O=C(OCC1CC(c2ccccc2Cl)=NO1)c1ccc(Br)cc1 (stereo unspecified)	FXN GAA850 act 7.6 | GAA30 FXN cntr inactive | FXN GAA850 conf inactive
COc1ccc(CC(N)c2csc(NC(=O)Nc3ccccc3Oc3ccccc3)n2)cc1 (stereo unspecified)	FXN GAA850 act 8.1 (no result: procasp7 counter, proCasp3 act) | GAA30 FXN cntr inactive | FXN GAA850 conf inactive
CCOC(=O)C1=C(O)/C(=C/c2cc(OC)c(OC)c(OC)c2)SC1=Nc1ccc(OC)cc1	FXN GAA850 act 9.6 | GAA30 FXN cntr inactive | FXN GAA850 conf 11
CCOc1ccc(NC(=O)C(C)NC(=O)c2ccccc2Cl)cc1S(=O)(=O)N1CCCC1 (stereo unspecified)	none
CN(CC(=O)N1CCc2ccccc2C1)c1ccccc1	none
O=C1[C@H](Cc2ccccc2)NCC=CC[C@H](c2ccco2)N1Cc1ccccc1	FXN GAA850 act 11.4 (no result: procasp7 counter, proCasp3 act) | GAA30 FXN cntr inactive | FXN GAA850 conf inactive
O=C(CSC(=S)N1CCSCC1)c1ccccc1	none (no result: procasp7 counter, proCasp3 act)
O=C(COC(=O)/C=C/c1ccc(OC(F)F)cc1)Nc1ccc2[nH]c(=O)[nH]c2c1	none
CCCCOc1ccc(-c2cn3ccccc3n2)cc1[N+](=O)[O-]	none
CC(=O)c1sc(Nc2cccc(C)c2)nc1C	FXN GAA850 act 7.8 | GAA30 FXN cntr 100.7 | FXN GAA850 conf 31.3
CC[C@@]1(C(=O)OC)N[C@H](CN(C)C(=O)COc2ccccc2)[C@@H]2C(=O)N(Cc3ccccc3)C(=O)[C@@H]21	FXN GAA850 act 9.5 | GAA30 FXN cntr inactive | FXN GAA850 conf inactive
O=C(NN1CCOCC1)c1cccc(Br)c1	none
CN(CC(=O)Nc1ccc(Cl)c(C(F)(F)F)c1)C(=O)CCNC(=O)c1ccco1	none
CC1(C)C2CCC(C2)C1C/C=N/NC(N)=S (stereo unspecified)	none
O=C(OCC1CC(c2ccccc2)=NO1)c1ccc(Br)cc1 (stereo unspecified)	none
Cc1c(C(=O)N(C)c2ccc(Cl)cc2)cnn1-c1ccccc1	none
Cn1ncc2c1ncn1nc(CCc3ccccc3)nc21	FXN GAA850 act 9.1 | GAA30 FXN cntr 106.1 | FXN GAA850 conf 29.1
O=c1[nH]c(=O)n(C2OC(CO)C(O)C2O)cc1F (stereo unspecified)	FXN GAA850 act 19 (no result: procasp7 counter, proCasp3 act) | GAA30 FXN cntr inactive | FXN GAA850 conf 78
COc1ccc(NS(=O)(=O)c2cc(NC(=O)CNC(=O)c3cccc(OC)c3)ccc2C)cc1	FXN GAA850 act 7.9 | GAA30 FXN cntr 32 | FXN GAA850 conf 18
COc1cccc(/C=C/C(=O)OCC(=O)c2c(N)n(C)c(=O)n(C)c2=O)c1	none
O=C(NN1CCOCC1)c1cccc(COc2cccc(Br)c2)c1	FXN GAA850 act 8.0 | GAA30 FXN cntr 89.8 | FXN GAA850 conf 37.3
CCc1nnc(NC(=O)CC23CC4CC(CC(Br)(C4)C2)C3)s1	none
Cc1ccc(/C=N\Nc2cn[nH]c(=O)c2Cl)cc1	FXN GAA850 act 11 | GAA30 FXN cntr 104 | FXN GAA850 conf 32
COC(=O)[C@]1(Cc2ccccc2)N[C@H](CN(C)C(=O)Nc2ccc(OC)cc2)[C@@H]2C(=O)N(Cc3ccccc3)C(=O)[C@@H]21	none
CCN(C[C@H]1N[C@@](CC)(C(=O)OC)[C@H]2C(=O)N(Cc3ccccc3)C(=O)[C@@H]12)C(=O)Nc1ccc(OC)cc1	FXN GAA850 act 18 | GAA30 FXN cntr 47 | FXN GAA850 conf 16
COc1cc2c(cc1OC)/C(=C/C(=O)c1ccccc1)NCC2	FXN GAA850 act 8.5 | GAA30 FXN cntr 29.0 | FXN GAA850 conf 15.5
Cc1cccc(/C(N)=N/OC(=O)c2cccs2)c1	none
O=C(N(c1ccccn1)c1ccccn1)C12CC3CC(CC(Cl)(C3)C1)C2	FXN GAA850 act 8.4 | GAA30 FXN cntr inactive | FXN GAA850 conf inactive
CCCCN(C)C(=O)Cn1ncc2c3ccccc3n(CCC)c2c1=O	none (no result: procasp7 counter, proCasp3 act)
c1ccc(-c2cn3ccccc3n2)cc1	none (no result: procasp7 counter, proCasp3 act)
Cc1ccccc1OCC(=O)Nc1ccccc1-c1ccccc1NC(=O)COc1ccccc1C	FXN GAA850 act 15.2 | GAA30 FXN cntr inactive | FXN GAA850 conf 11.4
CCN1C(=O)[C@H]2[C@H]3CN=C(SCC4CC4)N3[C@@](Cc3ccccc3)(C(=O)OC)[C@H]2C1=O	none
CCOC(=O)CCCCC1C(CCCC(=O)OCC)C=NN1C (stereo unspecified)	none (no result: procasp7 counter, proCasp3 act)
CNC(=S)N1N=C(c2ccc(C)cc2)CC1c1ccc(N(C)C)cc1 (stereo unspecified)	none
CC(C)Cn1c(=O)[nH]c(=O)c2c(C(F)(F)F)cc(-c3ccccc3)nc21	FXN GAA850 act 7.7 | GAA30 FXN cntr inactive | FXN GAA850 conf 16.0
CN(C(=O)c1ccno1)c1nnc(-c2ccccn2)s1	none
O=c1[nH]c(=O)n(Cc2ccc(Oc3ccccc3)cc2)cc1Br	none
O=C(O)c1cnn(-c2nc(-c3ccc(Cl)c(Cl)c3)cs2)c1C(F)(F)F	FXN GAA850 act 8.1 | GAA30 FXN cntr 59.6 | FXN GAA850 conf 31.8
CN([C@@H](C(=O)OC(C)(C)C)c1ccccc1)S(=O)(=O)c1cccc(S(=O)(=O)N(C)[C@@H](C(=O)OC(C)(C)C)c2ccccc2)c1	none
Cc1cccc(N2CCN(C(=O)NC(C)c3ccc(F)c(F)c3)CC2)c1C (stereo unspecified)	none
COc1cc2c(cc1OC)/C(=C/C(=O)c1ccc(C)cc1)NCC2	FXN GAA850 act 8.2 (no result: procasp7 counter, proCasp3 act) | GAA30 FXN cntr 37.4 | FXN GAA850 conf 24.3
